How the values were obtained:
MDA-MB-231 cells = test: MTT assay, MDA-MB-231; assay type: cell-based; conditions: Homo sapiens, MDA-MB-231, 48 h, read-out: MTT IC50
How it was run: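 TNBC cells maintained in DMEM with 10% FBS at 37 °C, 5% CO2. About 10 000 cells/well seeded and exposed to test compound at 0.5–80 μM for 48 h, with 0.1% DMSO medium as control. MTT (1 mg mL−1) added for 4 h at 37 °C. Formazan dissolved in DMSO for 30 min at room temperature. Absorbance read at 540 nm.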

[1] = target: T1, rat α2,3-O-sialyltransferase ST3GAL1 (Rattus norvegicus, UniProt Q6H8N0); conditions: cited from earlier work
T1 sequence (Q6H8N0 1-340): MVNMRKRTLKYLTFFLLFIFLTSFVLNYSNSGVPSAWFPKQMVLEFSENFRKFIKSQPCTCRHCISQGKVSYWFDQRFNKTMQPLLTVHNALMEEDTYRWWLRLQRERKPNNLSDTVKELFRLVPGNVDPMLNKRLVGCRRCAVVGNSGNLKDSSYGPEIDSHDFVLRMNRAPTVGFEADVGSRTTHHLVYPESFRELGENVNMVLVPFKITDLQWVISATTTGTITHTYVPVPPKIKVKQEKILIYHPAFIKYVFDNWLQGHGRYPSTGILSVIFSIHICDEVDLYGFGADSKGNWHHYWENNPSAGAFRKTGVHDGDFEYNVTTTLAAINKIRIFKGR

SMILES	IC50 (MDA-MB-231 cells)	ST3GAL1 % Inhibition at 500 μM [1]
c1ccc2c(Cc3c[nH]c4ccccc34)c[nH]c2c1 [3,3′-DIM, 3,3′-diindolylmethane]	40 to 80 µM	
C[C@H](CCC(=O)O)[C@H]1CC[C@H]2[C@@H]3CC[C@@H]4C[C@H](O)CC[C@]4(C)[C@H]3CC[C@]12C [LCA, Lithocholic acid]		53%
